Results on six molecules are retold here after ChEMBL document CHEMBL1641600, “Novel bifunctional alkylating agents, 5,10-dihydropyrrolo[1,2-b]isoquinoline derivatives, synthesis and biological activity” (Bioorg Med Chem, 2011).

The structures appear in SMILES notation. The source made the active and inactive calls. No cut-off for these calls is given here.

The test system of assay [1] is PC-3. Nature of the assay: Cytotoxicity against human PC3 cells after 72 hrs by Alamar blue assay. Type of assay: functional, cell-based. Conditions: PC-3, 72 h. In a few lines:
(§1)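 H1299, PC3, OECM1 and U87 cells exposed 72 h to six or seven drug concentrations. Alamar blue added for 6 h at 37 °C; absorbance read at 570 and 600 nm. IC50 obtained from dose-effect data by the median-effect principle.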
A general note: Alamar Blue is a resazurin reagent that responds to reducing activity.

Assay [2] can be described thus: Cytotoxicity against human OECM1 cells after 72 hrs by Alamar blue assay. Type of assay: functional, cell-based. Conditions: OECM1, 72 h. In a few lines: as §1
The subject of assay [3] is CCRF-CEM. Nature of the assay: Cytotoxicity against human CCRF-CEM cells after 72 hrs by XTT assay. The format is functional, cell-based. The essentials:
(§2)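 Leukemic CCRF-CEM and its Taxol- and vinblastine-resistant sublines exposed 72 h to six or seven drug concentrations. XTT with phenazine methosulfate added for 6 h at 37 °C; absorbance read at 450 and 630 nm. IC50 obtained from dose-effect data by the median-effect principle.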

Assay [4] can be described thus: Cytotoxicity against human U87 cells after 72 hrs by Alamar blue assay. The format is functional, cell-based, U-87MG ATCC. Conditions: U-87 MG. In a few lines: as §1
The test system of assay [5] is CCRF-CEM. The assay is described as follows: Cytotoxicity against Taxol-resistant human CCRF-CEM cells after 72 hrs by XTT assay. The format is functional, cell-based. The essentials: as §2
For orientation: Formazan colour is commonly taken as a measure of viable cells.

Assay [6] is described as follows: Cytotoxicity against human H1299 cells after 72 hrs by Alamar blue assay. The format is functional, cell-based. Conditions: NCI-H1299, 72 h. The essentials:
as §1

In assay [7] the test system is CCRF-CEM. The assay is described as follows: Ratio of IC50 for Taxol-resistant human CCRF-CEM cells to IC50 for human CCRF-CEM cells.
Assay [8] concerns CCRF-CEM. Nature of the assay: Cytotoxicity against vinblastine-resistant human CCRF-CEM cells after 72 hrs by XTT assay. Type of assay: functional, cell-based. In a few lines:
as §2

Assay [9] concerns MX1. The assay is described as follows: Cytotoxicity against human MX1 cells after 72 hrs by SRB assay. Type of assay: functional, cell-based. Conditions: MX1, 72 h. In a few lines:
(§3)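 MX-1 breast and HCT-116 colon carcinoma cells exposed 72 h to six or seven drug concentrations. Growth measured by SRB assay with microplate absorbance. IC50 obtained from dose-effect data by the median-effect principle.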
Background: The SRB assay estimates cell density from bound dye.

The test system of assay [10] is HCT-116. Nature of the assay: Cytotoxicity against human HCT116 cells after 72 hrs by SRB assay. Type of assay: functional, cell-based. Conditions: HCT-116, 72 h. The essentials: as §3
Assay [11] deals with NCI-H1299. The assay is described as follows: Cell cycle arrest in human H1299 cells assessed as accumulation at subG1 phase at 1.25 uM after 24 hrs by propidium iodide staining-based flow cytometry. Conditions: NCI-H1299, 24 h.
Assay [12] has as its system NCI-H1299. The assay is described as follows: Cell cycle arrest in human H1299 cells assessed as accumulation at G1 phase at 1.25 uM after 24 hrs by propidium iodide staining-based flow cytometry. Conditions: NCI-H1299, 24 h.
Assay [13] deals with Nucleic Acid. The assay is described as follows: Induction of Escherichia coli pEGFP-N1 DNA cross-linking at 1 to 20 uM after 2 hrs by alkaline agarose gel shift assay. Type of assay: nucleic-acid assay. In a few lines: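 pEGFP-N1 plasmid DNA (1.5 µg) incubated with compound (1–20 µM) in binding buffer (3 mM NaCl/1 mM sodium phosphate pH 7.4, 1 mM EDTA) for 2 h at 37 °C. Plasmid then linearized with BamHI, ethanol-precipitated, and resolved on alkaline agarose gel into single-stranded and cross-linked bands. Melphalan (1, 5, 10 µM) as positive control.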

Assay [14] concerns NCI-H1299. Nature of the assay: Cell cycle arrest in human H1299 cells assessed as accumulation at subG1 phase at 5 uM after 24 hrs by propidium iodide staining-based flow cytometry. Conditions: NCI-H1299, 24 h.
For assay [15], the system named is NCI-H1299. Nature of the assay: Cell cycle arrest in human H1299 cells assessed as accumulation at G1 phase at 2.5 uM after 24 hrs by propidium iodide staining-based flow cytometry. Conditions: NCI-H1299, 24 h.
Assay [16] relates to NCI-H1299. The assay is described as follows: Cell cycle arrest in human H1299 cells assessed as accumulation at S phase at 5 uM after 24 hrs by propidium iodide staining-based flow cytometry. Conditions: NCI-H1299, 24 h.
The subject of assay [17] is NCI-H1299. The assay is described as follows: Cell cycle arrest in human H1299 cells assessed as accumulation at S phase at 1.25 uM after 24 hrs by propidium iodide staining-based flow cytometry. Conditions: NCI-H1299, 24 h.
Assay [18] deals with NCI-H1299. The assay is described as follows: Cell cycle arrest in human H1299 cells assessed as accumulation at G2/M phase at 1.25 uM after 24 hrs by propidium iodide staining-based flow cytometry. Conditions: NCI-H1299, 24 h.
In assay [19] the test system is MX1. The assay is described as follows: Antitumor activity against human MX1 cells implanted in mouse assessed as complete suppression in tumor size at 30 mg/kg, iv Q2D for 2 times measured on day 8 and 10. The format is functional, organism-based. Also on record: dose 30 mg/kg. In a few lines: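 Athymic nu/nu nude mice (outbred Swiss background, male, ≥8 weeks, about 22 g) bearing human tumor xenografts; MX-1 dosed iv Q2D×2 (day 8 and 10), SK-OV-3 dosed iv QD×4 from day 22. Tail-vein injection in DMSO/Tween 80/saline vehicle at the maximal tolerable dose. Tumor volume measured by caliper (length×width×height or width); body weight followed; n = 4.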

For assay [20], the system named is SK-OV-3. Nature of the assay: Antitumor activity against human SKOV3 cells implanted in mouse assessed as significant suppression in tumor size at 20 mg/kg, iv QD for 4 times measured on day 22.
The test system of assay [21] is NCI-H1299. Nature of the assay: Cell cycle arrest in human H1299 cells assessed as accumulation at G2/M phase at 2.5 uM after 24 hrs by propidium iodide staining-based flow cytometry. Conditions: NCI-H1299, 24 h.
Assay [22] has as its system NCI-H1299. The assay is described as follows: Cell cycle arrest in human H1299 cells assessed as accumulation at subG1 phase at 2.5 uM after 24 hrs by propidium iodide staining-based flow cytometry. Conditions: NCI-H1299, 24 h.
Assay [23] deals with NCI-H1299. Nature of the assay: Cell cycle arrest in human H1299 cells assessed as accumulation at G2/M phase at 5 uM after 24 hrs by propidium iodide staining-based flow cytometry. Conditions: NCI-H1299, 24 h.
The subject of assay [24] is NCI-H1299. Nature of the assay: Cell cycle arrest in human H1299 cells assessed as accumulation at S phase at 2.5 uM after 24 hrs by propidium iodide staining-based flow cytometry. Conditions: NCI-H1299, 24 h.
Assay [25] relates to NCI-H1299. Nature of the assay: Cell cycle arrest in human H1299 cells assessed as accumulation at G1 phase at 5 uM after 24 hrs by propidium iodide staining-based flow cytometry. Conditions: NCI-H1299, 24 h.

With `COc1ccc(-c2c(COC(=O)NC(C)C)c(COC(=O)NC(C)C)c3n2Cc2ccccc2C3)cc1`, the concentration for half-maximal inhibition (IC50) in assay [1] is 6790 nM; in assay [2], 8830 nM; in assay [3], 340 nM; in assay [4], 21000 nM; in assay [5] it was 190 nM; in assay [6], 13200 nM. The IC50 is 160 nM in assay [8], 980 nM in [9] and 970 nM in assay [10]. Further, the “Ratio IC50” value in assay [7] was found to be 0.56.

For `Cc1c(CO)c(CO)c2n1Cc1ccccc1C2`, the cell population % at 1.25 µM in assay [11] amounted to 21.6%; in assay [12] it was 5.6%; in [17], 32.7%; in assay [18] it was 40.1%. Also, the IC50 in assay [1] came out at 6070 nM; in assay [2] it was 6100 nM; in [3] it was 80 nM; in assay [4], 27900 nM; in assay [5] it was 100 nM; in [6], 2480 nM. Moreover, the half-inhibitory concentration (IC50) in [8] stood at 90 nM; in assay [9] it was 660 nM; in assay [10], 290 nM. In addition, the outcome in assay [13], in assay [19] and in [20] was Active. In addition, the cell population % at 5 µM was found to be 26.5% in assay [14], 24.7% in assay [16], 48.4% in assay [23] and 0.5% in assay [25]. Besides, the cell population % at 2.5 µM in [15] is 7.7%; in assay [21] it was 47.3%; in [22], 26.6%; in assay [24], 18.3%. Further, the “Ratio IC50” value in assay [7] was 1.22.

In the case of `CCNC(=O)OCc1c(COC(=O)NCC)c(-c2ccc(F)cc2)n2c1Cc1ccccc1C2`, the IC50 in assay [1] came out at 9590 nM; in assay [2] it was 12500 nM; in assay [3] it was 310 nM; in assay [4], 28400 nM; in assay [5], 430 nM; in assay [6], 3940 nM. The 50% inhibitory concentration (IC50) turned out to be 570 nM in assay [8], 1510 nM in assay [9] and 790 nM in assay [10]. For the same molecule, the “Ratio IC50” value in assay [7] is 1.39.

Consider `CCNC(=O)OCc1c(COC(=O)NCC)c(-c2ccc(OC)cc2)n2c1Cc1ccccc1C2`, for which the IC50 in assay [1] is 18500 nM; in assay [2] it was 10500 nM; in assay [3] it was 370 nM; in [4] it was 17100 nM; in assay [5], 220 nM; in assay [6] it was 27600 nM. Also, the values for the IC50 in assay [8], in assay [9] and in assay [10] were 350 nM, 1270 nM and 750 nM, respectively. Moreover, the “Ratio IC50” value in [7] is 0.58.

As to `CCNC(=O)OCc1c(COC(=O)NCC)c2n(c1C)Cc1ccccc1C2`, the IC50 in assay [1] came to 15400 nM; in [2], 11300 nM; in assay [3], 240 nM; in assay [4] it was 13900 nM; in assay [5], 110 nM; in [6], 19400 nM. For the same molecule, the results for the IC50 in [8], in assay [9] and in assay [10] were 120 nM, 2270 nM and 900 nM, respectively. In addition, in assay [7], the “Ratio IC50” value is 0.48.

Turning to `COc1ccc(-c2c(CO)c(CO)c3n2Cc2ccccc2C3)cc1`, the half-maximal inhibitory concentration (IC50) in assay [1] came to 10900 nM; in [2], 6120 nM; in assay [3], 230 nM; in assay [4], 10600 nM; in assay [5] it was 250 nM; in [6], 13900 nM. Further, the IC50 in assay [8] is 110 nM; in assay [9] it was 1990 nM; in [10], 1130 nM. The “Ratio IC50” value in [7] is 1.02.

What is called IC50 is the midpoint of a concentration-inhibition curve. Low readings indicate greater potency in that assay, high ones weaker potency in that assay.
